Reference: ChEMBL document CHEMBL4311932, “Novel zafirlukast derivatives exhibit selective antibacterial activity against Porphyromonas gingivalis” (Medchemcomm, 2019)
Calls of active or inactive are those of the source. The calls are words filed in the database; no cut-off is given here.

Key:
[1] = system: Porphyromonas gingivalis; experiment: Antibacterial activity against Porphyromonas gingivalis 381 assessed as bacterial growth inhibition at 10 uM measured after 2 hrs in anaerobic condition by WST1 assay relative to control; assay type: functional; conditions: Porphyromonas gingivalis, 381, 2 h; read-out: GI
In short: (§1)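 P. gingivalis 381 was grown anaerobically in BHI with 5 µg/mL hemin and 1 µg/mL menadione to log phase (3-4 h). Cultures at 10^6/well in 90 µL broth were exposed for 2 h, then given WST-1 for another 2 h. A450 was read with a 600 nm reference. % growth inhibition was taken against medium-only control, using DMSO vehicle and tetracycline 1 µg/mL as comparators.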

[2] = system: Porphyromonas gingivalis; experiment: Antibacterial activity against Porphyromonas gingivalis 381 assessed as bacterial growth inhibition at 100 uM measured after 2 hrs in anaerobic condition by WST1 assay relative to control; assay type: functional; conditions: Porphyromonas gingivalis, 381, 2 h; read-out: GI; in short: as §1
[3] = system: Porphyromonas gingivalis; experiment: Antibacterial activity against Porphyromonas gingivalis 381 assessed as bacterial growth inhibition at 1 uM measured after 2 hrs in anaerobic condition by WST1 assay relative to control; assay type: functional; conditions: Porphyromonas gingivalis, 381, 2 h; read-out: GI; in short: as §1
[4] = system: Porphyromonas gingivalis; experiment: Bactericidal activity against Porphyromonas gingivalis 381 at 100 uM treated for 24 hrs and measured after 7 days incubation in anaerobic condition […]; assay type: functional, organism-based
In short: (§2)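 Viable-count assay on P. gingivalis 381 (10^6/well) grown anaerobically. Cultures were exposed for 24 h to agents dissolved in DMSO. 50 µL of 1:400 dilutions were spread on blood agar, and CFU/mL was counted after 7 days anaerobic incubation. Controls were medium or DMSO (negative) and tetracycline 2.25 µM (positive).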

[5] = system: Porphyromonas gingivalis; experiment: Bactericidal activity against Porphyromonas gingivalis 381 at 1 uM treated for 24 hrs and measured after 7 days incubation in anaerobic condition by WST1 assay relative to control; assay type: functional; conditions: in the assay text read “by CFU counting” for “by WST1 assay”, read-out: GI; in short: as §2
[6] = system: Actinomyces naeslundii; experiment: Antibacterial activity against Actinomyces naeslundii ATCC 49340 assessed as bacterial growth inhibition at 1 to 100 uM after 2 hrs in anaerobic condition by WST1 assay; assay type: functional, organism-based
In short: (§3)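 Log-phase cultures (3-4 h in BHI broth after overnight growth) were plated at 10^6 bacteria/well in 90 µL and treated for 2 h. WST-1 was then added for a further 2 h incubation, aerobic for S. sanguinis and anaerobic for the others, at 37 °C. A450 was read against a 600 nm reference. % inhibition = 100 × [OD(medium control) − OD(treated)]/OD(control). Compounds were dissolved in DMSO.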

[7] = system: Aggregatibacter actinomycetemcomitans; experiment: Antibacterial activity against Aggregatibacter actinomycetemcomitans JP2 assessed as bacterial growth inhibition at 1 to 100 uM after 2 hrs in anaerobic condition by WST1 assay; assay type: functional, organism-based; in short: as §3
[8] = system: Streptococcus sanguinis; experiment: Antibacterial activity against Streptococcus sanguinis ATCC 10556 assessed as bacterial growth inhibition at 1 to 100 uM after 2 hrs in aerobic condition by WST1 assay relative to control; assay type: functional; in short: as §3
[9] = system: Veillonella parvula; experiment: Antibacterial activity against Veillonella parvula ATCC 10790 assessed as bacterial growth inhibition at 1 to 100 uM after 2 hrs in anaerobic condition by WST1 assay; assay type: functional, organism-based; in short: as §3
[10] = system: Fusobacterium nucleatum; experiment: Antibacterial activity against Fusobacterium nucleatum ATCC 25586 assessed as bacterial growth inhibition at 1 to 100 uM after 2 hrs in anaerobic condition by WST1 assay relative to control; assay type: functional; in short: as §3
[11] = Cytotoxicity against hTERT-immortalized human OKF6 cells assessed as cell viability at 1 uM after 24 hrs by tryphan blue staining based assay relative to control; conditions: read-out: Activity
In short: (§4)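 OKF6/hTERT keratinocytes were grown in Ker-SFM with 25 µg/mL bovine pituitary extract and 0.2 ng/mL EGF at 37 °C, 5% CO2. Cells were seeded overnight at 10^5/well and exposed for 24 h to 1 or 10 µM in DMSO. Cells were then trypsinized, washed, mixed 1:1 with trypan blue and counted automatically for % live/dead. Two independent experiments were run in duplicate.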

[12] = Induction of apoptosis in hTERT-immortalized human OKF6 cells assessed as viable cells at 1 to 10 uM after 24 hrs by AnnexinV-FITC/propidium iodide staining based flow cytometry analysis relative to control; conditions: read-out: Activity
In short: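 After 24 h treatment of OKF6/hTERT cells, adherent cells (trypsinized) were pooled with cells recovered from supernatants and washed in PBS. They were stained with FITC-Annexin V plus propidium iodide for 15 min at room temperature. At least 10,000 events were acquired per sample (excitation 488 nm, emission 530 nm), with viable, apoptotic and necrotic fractions reported against DMSO.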

[13] = Cytotoxicity against hTERT-immortalized human OKF6 cells assessed as reduction in cell viability after 24 hrs by tryphan blue staining based assay; conditions: OKF6, 24 h
In short: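 OKF6/hTERT cells at 10^5/well in Ker-SFM were exposed for 24 h to 0, 1, 2.5, 5, 10, 15, 20, 25, 50 and 100 µM in DMSO. Viability was counted by trypan blue exclusion on an automated counter, in triplicate. IC50 was derived from a fitted concentration-response curve.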

[14] = Cytotoxicity against hTERT-immortalized human OKF6 cells assessed as cell death at 1 to 10 uM after 24 hrs by tryphan blue staining based assay; in short: as §4
[15] = system: Porphyromonas gingivalis; experiment: Bactericidal activity against Porphyromonas gingivalis 381 at 10 uM treated for 24 hrs and measured after 7 days incubation in anaerobic condition by CFU counting relative to control; conditions: read-out: GI
[16] = system: Porphyromonas gingivalis; experiment: Antibacterial activity against Porphyromonas gingivalis 381 assessed as bacterial growth inhibition at 2.25 uM measured after 2 hrs in anaerobic condition by WST1 assay; assay type: functional, organism-based
[17] = system: Porphyromonas gingivalis; experiment: Antibacterial activity against Porphyromonas gingivalis 381 assessed as bacterial growth inhibition at 25 to 50 uM measured after 2 hrs in anaerobic condition by WST1 assay; assay type: functional, organism-based
[18] = system: Porphyromonas gingivalis; experiment: Bactericidal activity against Porphyromonas gingivalis 381 at 25 to 50 uM treated for 24 hrs and measured after 7 days incubation in anaerobic condition […]; assay type: functional, organism-based; in short: as §2

With COc1ccc(Cc2c[nH]c3ccccc23)cc1C(=O)NS(=O)(=O)c1ccccc1C the inhibition of growth at 10 µM [1] was 80% and the inhibition of growth at 100 µM [2] was 100%.

COc1cc(C(=O)NS(=O)(=O)c2ccccc2C)ccc1Cc1cn(C)c2ccccc12 showed an inhibition of growth at 100 µM [2] of 60%.

Work on COc1ccc(Cc2cn(C)c3ccc([N+](=O)[O-])cc23)cc1C(=O)NS(=O)(=O)c1ccccc1 yielded an inhibition of growth at 1 µM [3] of 15 to 40%, an inhibition of growth at 10 µM [1] of 90 to 100% and an inhibition of growth at 100 µM [2] of 100%. For the same compound, the Activity [4] was “Active”, the inhibition of growth at 1 µM [5] was 60% and the “growth inhibition (GI)” value [6] was “inactive”. The inhibition [7] was “inactive”, the “inhibition (INH)” value [8] was 20% and the inhibition [9] was “inactive”. For the same compound, the “inhibition (INH)” value [10] was 20%, the viability at 24 h, 1 µM [11] was 70 to 90% and the viability at 24 h, up to 10 µM [12] was 50 to 70%. The IC50 [13] was 54 µM, the Activity [14] was “Non-Toxic” and the inhibition of growth at 10 µM [15] was 100%.

Cc1ccccc1S(=O)(=O)NC(=O)c1ccc(Cc2c[nH]c3ccccc23)cc1 gave an inhibition of growth at 10 µM [1] of 90% and an inhibition of growth at 100 µM [2] of 100%.

Compound O=C(NS(=O)(=O)c1ccccc1)c1ccc(Cc2c[nH]c3ccccc23)cc1 has an inhibition of growth at 10 µM [1] of 40% and an inhibition of growth at 100 µM [2] of 100%.

In the case of COc1cc(C(=O)NS(=O)(=O)c2ccccc2)ccc1Cc1cn(C)c2ccccc12, the inhibition of growth at 100 µM [2] is reported as 60%.

For CN(C)[C@@H]1C(O)=C(C(N)=O)C(=O)[C@@]2(O)C(O)=C3C(=O)c4c(O)cccc4[C@@](C)(O)[C@H]3C[C@@H]12, the “growth inhibition (GI)” value [16] was “Active”.

With COc1ccc(Cc2cn(C)c3ccc([N+](=O)[O-])cc23)cc1C(=O)NS(=O)(=O)c1ccccc1C the inhibition of growth at 1 µM [3] was 15 to 40%, the inhibition of growth at 10 µM [1] was 90 to 100% and the inhibition of growth at 100 µM [2] was 100%. For the same compound, the Activity [4] was “Active”, the inhibition [6] was “inactive” and the inhibition [7] was “inactive”. The “inhibition (INH)” value [8] was 20%, the inhibition [9] was “inactive” and the “inhibition (INH)” value [10] was 20%. The viability at 24 h, 1 µM [11] was 70 to 90%, the viability at 24 h, up to 10 µM [12] was 50 to 70% and the IC50 [13] was 230 µM. For the same compound, the Activity [14] was “Toxic”.

Cn1cc(Cc2ccc(C(=O)NS(=O)(=O)c3ccccc3)cc2)c2ccccc21 gave an inhibition of growth at 10 µM [1] of 90 to 100% and an inhibition of growth at 100 µM [2] of 100%.

With COc1cc(C(=O)NS(=O)(=O)c2ccccc2C)ccc1Cc1cn(C)c2ccc(NC(=O)OC3CCCC3)cc12 the “growth inhibition (GI)” value [17] was “Active” and the Activity [18] was “Active”.

COc1ccc(Cc2cn(C)c3ccccc23)cc1C(=O)NS(=O)(=O)c1ccccc1C showed an inhibition of growth at 1 µM [3] of 15 to 40%, an inhibition of growth at 10 µM [1] of 90 to 100% and an inhibition of growth at 100 µM [2] of 100%. For the same compound, the “growth inhibition (GI)” value [6] was “inactive”, the inhibition [7] was “inactive” and the “inhibition (INH)” value [8] was 20%. For the same compound, the inhibition [9] was “inactive”, the “inhibition (INH)” value [10] was 20% and the viability at 24 h, 1 µM [11] was 70 to 90%. For the same compound, the viability at 24 h, up to 10 µM [12] was 50 to 70%, the IC50 [13] was 16 µM and the Activity [14] was “Toxic”.

In the case of COc1ccc(Cc2c[nH]c3ccccc23)cc1C(=O)NS(=O)(=O)c1ccccc1, the inhibition of growth at 10 µM [1] is reported as 40% and the inhibition of growth at 100 µM [2] is reported as 100%.

With COc1ccc(Cc2cn(C)c3ccccc23)cc1C(=O)NS(=O)(=O)c1ccccc1 the inhibition of growth at 10 µM [1] was 90 to 100% and the inhibition of growth at 100 µM [2] was 100%.
